According to ChEMBL document CHEMBL3102751, “Cholinesterase inhibitory activity versus aromatic core multiplicity: a facile green synthesis and molecular docking study of novel piperidone embedded thiazolopyrimidines” (Bioorg Med Chem, 2014):

How the values were obtained:
[1] = molecular target: Cholinesterase (Equus caballus, UniProt P81908); test: Inhibition of equine serum butyrylcholinesterase using S-butyrylthiocholine chloride as substrate preincubated for 15 mins followed by substrate addition measured for 30 mins by Ellman's method
Sequence of Cholinesterase (P81908 whole entry): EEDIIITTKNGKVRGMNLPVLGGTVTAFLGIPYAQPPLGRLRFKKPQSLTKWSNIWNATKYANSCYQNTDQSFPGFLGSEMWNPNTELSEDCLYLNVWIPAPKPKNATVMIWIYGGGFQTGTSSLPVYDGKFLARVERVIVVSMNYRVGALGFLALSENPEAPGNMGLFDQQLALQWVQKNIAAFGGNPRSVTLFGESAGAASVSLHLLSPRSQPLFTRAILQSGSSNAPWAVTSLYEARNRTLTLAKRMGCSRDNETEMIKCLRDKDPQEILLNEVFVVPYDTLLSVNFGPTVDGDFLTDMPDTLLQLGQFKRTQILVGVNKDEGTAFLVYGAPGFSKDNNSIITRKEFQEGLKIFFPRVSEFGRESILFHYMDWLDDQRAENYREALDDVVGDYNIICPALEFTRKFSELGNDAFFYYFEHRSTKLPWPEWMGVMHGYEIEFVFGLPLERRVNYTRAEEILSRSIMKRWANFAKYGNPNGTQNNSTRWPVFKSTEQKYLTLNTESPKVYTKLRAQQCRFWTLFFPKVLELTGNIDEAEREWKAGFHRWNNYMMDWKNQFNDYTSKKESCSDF
In short: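 Modified Ellman assay in 0.1 M sodium phosphate buffer, pH 8. Samples were prepared in DMSO, with 1% DMSO in the final mix. Equine serum BChE was incubated with sample for 15 min at 25 °C. 10 mM DTNB stock was then added, followed by 14 mM S-butyrylthiocholine chloride stock. Absorbance at 412 nm was read for 30 min, and % inhibition was calculated relative to control.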

[2] = molecular target: Acetylcholinesterase (Electrophorus electricus, UniProt O42275); test: Inhibition of Electrophorus electricus acetylcholinesterase using acetylthiocholine iodide as substrate preincubated for 15 mins followed by substrate addition measured for 30 mins by Ellman's method
Sequence of Acetylcholinesterase (O42275 whole entry): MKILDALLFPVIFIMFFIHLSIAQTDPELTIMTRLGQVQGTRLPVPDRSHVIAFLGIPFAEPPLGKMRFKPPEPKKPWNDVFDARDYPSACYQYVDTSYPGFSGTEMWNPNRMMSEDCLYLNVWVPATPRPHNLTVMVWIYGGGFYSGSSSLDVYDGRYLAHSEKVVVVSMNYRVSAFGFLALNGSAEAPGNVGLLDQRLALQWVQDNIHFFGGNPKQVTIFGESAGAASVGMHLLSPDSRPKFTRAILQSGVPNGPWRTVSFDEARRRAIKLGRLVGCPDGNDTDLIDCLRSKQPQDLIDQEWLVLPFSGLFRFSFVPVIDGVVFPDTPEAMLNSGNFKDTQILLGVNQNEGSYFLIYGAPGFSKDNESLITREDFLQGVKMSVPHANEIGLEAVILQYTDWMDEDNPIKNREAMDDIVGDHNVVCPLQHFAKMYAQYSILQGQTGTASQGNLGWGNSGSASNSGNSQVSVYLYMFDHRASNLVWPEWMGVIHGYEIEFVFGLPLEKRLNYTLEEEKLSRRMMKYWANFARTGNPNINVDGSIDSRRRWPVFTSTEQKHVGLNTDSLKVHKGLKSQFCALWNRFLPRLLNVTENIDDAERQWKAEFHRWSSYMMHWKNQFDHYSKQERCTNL

[3] = Selectivity ratio of IC50 for Electrophorus electricus acetylcholinesterase to IC50 for equine serum butyrylcholinesterase
[4] = Selectivity ratio of IC50 for equine serum butyrylcholinesterase to IC50 for Electrophorus electricus acetylcholinesterase

## COc1ccccc1/C=C1\CNCC2C1NC(=S)NC2c1ccccc1OC (stereo not drawn)
[1]
  IC50: 1.18 µM
[2]
  IC50: 0.8 µM

## COc1ccccc1/C=C1\CNCC2=C1N=C1SC=C(c3ccc(Cl)cc3)N1C2c1ccccc1OC (stereo not drawn)
[1]
  IC50: 29.3 µM
[3]
  Ratio IC50: 0.17
[4]
  Ratio IC50: 5.76
[2]
  IC50: 5.08 µM

## Clc1ccc(C2=CSC3=NC4=C(CNC/C4=C\c4ccccc4)C(c4ccccc4)N23)cc1 (stereo not drawn)
[1]
  IC50: 44.3 µM
[3]
  Ratio IC50: 0.54
[4]
  Ratio IC50: 1.86
[2]
  IC50: 23.9 µM

## C1=C(c2ccccc2)N2C(=NC3=C(CNC/C3=C\c3ccccc3)C2c2ccccc2)S1 (stereo not drawn)
[1]
  IC50: 1.74 µM
[3]
  Ratio IC50: 0.84
[4]
  Ratio IC50: 1.19
[2]
  IC50: 1.47 µM

## Fc1ccc(/C=C2\CNCC3=C2N=C2SC=C(c4ccc(Cl)cc4)N2C3c2ccc(F)cc2)cc1 (stereo not drawn)
[1]
  IC50: 22.2 µM
[3]
  Ratio IC50: 0.46
[4]
  Ratio IC50: 2.16
[2]
  IC50: 10.3 µM

## COc1ccc(C2=CSC3=NC4=C(CNC/C4=C\c4ccc(Cl)cc4)C(c4ccc(Cl)cc4)N23)cc1 (stereo not drawn)
[1]
  IC50: 12.8 µM
[3]
  Ratio IC50: 0.66
[4]
  Ratio IC50: 1.52
[2]
  IC50: 8.44 µM

## Fc1ccc(/C=C2\CNCC3=C2N=C2SC=C(c4ccc(F)cc4)N2C3c2ccc(F)cc2)cc1 (stereo not drawn)
[1]
  IC50: 15.8 µM
[3]
  Ratio IC50: 0.83
[4]
  Ratio IC50: 1.2
[2]
  IC50: 13.2 µM

## COc1ccc(C2=CSC3=NC4=C(CNC/C4=C\c4ccccc4Cl)C(c4ccccc4Cl)N23)cc1 (stereo not drawn)
[1]
  IC50: 12.6 µM
[3]
  Ratio IC50: 0.63
[4]
  Ratio IC50: 1.58
[2]
  IC50: 7.97 µM

## S=C1NC2/C(=C/c3ccccc3Cl)CNCC2C(c2ccccc2Cl)N1 (stereo not drawn)
[1]
  IC50: 2.91 µM
[2]
  IC50: 32.3 µM

## Fc1ccc(/C=C2\CNCC3=C2N=C2SC=C(c4ccccc4)N2C3c2ccc(F)cc2)cc1 (stereo not drawn)
[1]
  IC50: 3.95 µM
[3]
  Ratio IC50: 1.02
[4]
  Ratio IC50: 0.98
[2]
  IC50: 4.04 µM

## Cc1ccc(/C=C2\CNCC3=C2N=C2SC=C(c4ccc(F)cc4)N2C3c2ccc(C)cc2)cc1 (stereo not drawn)
[1]
  IC50: 4.91 µM
[3]
  Ratio IC50: 1.32
[4]
  Ratio IC50: 0.76
[2]
  IC50: 6.47 µM

## COc1ccc(C2=CSC3=NC4=C(CNC/C4=C\c4ccccc4OC)C(c4ccccc4OC)N23)cc1 (stereo not drawn)
[1]
  IC50: 18.6 µM
[3]
  Ratio IC50: 0.64
[4]
  Ratio IC50: 1.55
[2]
  IC50: 12 µM

## COc1ccc(C2=CSC3=NC4=C(CNC/C4=C\c4ccccc4)C(c4ccccc4)N23)cc1 (stereo not drawn)
[1]
  IC50: 10.4 µM
[3]
  Ratio IC50: 1.52
[4]
  Ratio IC50: 0.65
[2]
  IC50: 15.9 µM

## Fc1ccc(C2=CSC3=NC4=C(CNC/C4=C\c4ccccc4Cl)C(c4ccccc4Cl)N23)cc1 (stereo not drawn)
[1]
  IC50: 4.63 µM
[3]
  Ratio IC50: 0.76
[4]
  Ratio IC50: 1.3
[2]
  IC50: 6.03 µM

## Fc1ccc(C2=CSC3=NC4=C(CNC/C4=C\c4ccccc4)C(c4ccccc4)N23)cc1 (stereo not drawn)
[1]
  IC50: 7.91 µM
[3]
  Ratio IC50: 2.57
[4]
  Ratio IC50: 0.39
[2]
  IC50: 20.3 µM

## S=C1NC2/C(=C/c3ccc(Cl)cc3)CNCC2C(c2ccc(Cl)cc2)N1 (stereo not drawn)
[1]
  IC50: 6.26 µM
[2]
  IC50: 2.25 µM

## Cc1ccc(/C=C2\CNCC3=C2N=C2SC=C(c4ccc(Cl)cc4)N2C3c2ccc(C)cc2)cc1 (stereo not drawn)
[1]
  IC50: 32.6 µM
[3]
  Ratio IC50: 0.67
[4]
  Ratio IC50: 1.5
[2]
  IC50: 21.7 µM

## COc1ccc(C2=CSC3=NC4=C(CNC/C4=C\c4ccc(C)cc4)C(c4ccc(C)cc4)N23)cc1 (stereo not drawn)
[1]
  IC50: 10.5 µM
[3]
  Ratio IC50: 0.99
[4]
  Ratio IC50: 1.01
[2]
  IC50: 10.4 µM

## Clc1ccc(/C=C2\CNCC3=C2N=C2SC=C(c4ccc(Cl)cc4)N2C3c2ccc(Cl)cc2)cc1 (stereo not drawn)
[1]
  IC50: 27.4 µM
[3]
  Ratio IC50: 0.2
[4]
  Ratio IC50: 5.11
[2]
  IC50: 5.37 µM

## COc1ccccc1/C=C1\CNCC2=C1N=C1SC=C(c3ccc(F)cc3)N1C2c1ccccc1OC (stereo not drawn)
[1]
  IC50: 8.75 µM
[3]
  Ratio IC50: 0.63
[4]
  Ratio IC50: 1.59
[2]
  IC50: 5.5 µM

## Clc1ccc(/C=C2\CNCC3=C2N=C2SC=C(c4ccccc4)N2C3c2ccc(Cl)cc2)cc1 (stereo not drawn)
[1]
  IC50: 2.18 µM
[3]
  Ratio IC50: 0.74
[4]
  Ratio IC50: 1.35
[2]
  IC50: 1.62 µM

## COc1ccccc1/C=C1\CNCC2=C1N=C1SC=C(c3ccccc3)N1C2c1ccccc1OC (stereo not drawn)
[1]
  IC50: 4.1 µM
[3]
  Ratio IC50: 1.03
[4]
  Ratio IC50: 0.97
[2]
  IC50: 4.23 µM

## Cc1ccc(/C=C2\CNCC3=C2N=C2SC=C(c4ccccc4)N2C3c2ccc(C)cc2)cc1 (stereo not drawn)
[1]
  IC50: 1.71 µM
[3]
  Ratio IC50: 0.31
[4]
  Ratio IC50: 3.21
[2]
  IC50: 0.53 µM

## Fc1ccc(/C=C2\CNCC3C2NC(=S)NC3c2ccc(F)cc2)cc1 (stereo not drawn)
[1]
  IC50: 28.8 µM
[2]
  IC50: 37.2 µM

## COc1ccc(C2=CSC3=NC4=C(CNC/C4=C\c4ccc(F)cc4)C(c4ccc(F)cc4)N23)cc1 (stereo not drawn)
[1]
  IC50: 26.5 µM
[3]
  Ratio IC50: 0.84
[4]
  Ratio IC50: 1.18
[2]
  IC50: 22.4 µM

## S=C1NC2/C(=C/c3ccccc3)CNCC2C(c2ccccc2)N1 (stereo not drawn)
[1]
  IC50: 3.78 µM
[2]
  IC50: 19.3 µM

## Clc1ccc(C2=CSC3=NC4=C(CNC/C4=C\c4ccccc4Cl)C(c4ccccc4Cl)N23)cc1 (stereo not drawn)
[1]
  IC50: 7.65 µM
[3]
  Ratio IC50: 0.68
[4]
  Ratio IC50: 1.47
[2]
  IC50: 5.2 µM

## Fc1ccc(C2=CSC3=NC4=C(CNC/C4=C\c4ccc(Cl)cc4)C(c4ccc(Cl)cc4)N23)cc1 (stereo not drawn)
[1]
  IC50: 15.8 µM
[3]
  Ratio IC50: 0.36
[4]
  Ratio IC50: 2.75
[2]
  IC50: 5.73 µM

## Cc1ccc(/C=C2\CNCC3C2NC(=S)NC3c2ccc(C)cc2)cc1 (stereo not drawn)
[1]
  IC50: 6.27 µM
[2]
  IC50: 37.5 µM

## Clc1ccccc1/C=C1\CNCC2=C1N=C1SC=C(c3ccccc3)N1C2c1ccccc1Cl (stereo not drawn)
[1]
  IC50: 2.68 µM
[3]
  Ratio IC50: 0.77
[4]
  Ratio IC50: 1.3
[2]
  IC50: 2.05 µM
